Tests used:
[1] = Stability of the compound in pH 7.4 PIPES buffer assessed as compound hydrolysis at 5 to 10 mg by 31p-NMR analysis; type: physicochemical
[2] = system: Mycobacterium tuberculosis; test: Time-dependent inhibition of Mycobacterium tuberculosis BlaC expressed in Escherichia coli assessed as inactivation rate constant using nitrocefin as substrate
[3] = system: Mycobacterium tuberculosis; test: Inhibition of Mycobacterium tuberculosis BlaC expressed in Escherichia coli at 100 uM using nitrocefin as substrate measured at 2 mins interval for 10 mins relative to control
Summary of the method: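 Purified BlaC was screened against each compound at a single concentration of 100 µM, and percent inhibition was read. Each % inhibition value comes from n ≥ 4 determinations and is reported with its standard deviation.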

Structure (SMILES) | Stability [1] | K [2] [min⁻¹] | inhibition [3] [%]
N#Cc1ccc(C(=O)OP(=O)(O)OC(=O)c2ccc(C#N)cc2)cc1 | Unstable | – | –
COc1ccc(C(=O)OP(=O)(O)OC(=O)c2ccc(OC)cc2)cc1 | Stable | 0.212 | 65.5
O=C(OP(=O)(O)OC(=O)c1ccc(-c2ccccc2)cc1)c1ccc(-c2ccccc2)cc1 | Stable | – | 0
O=C(OP(=O)(O)OC(=O)c1ccccc1)c1ccccc1 | Stable | 0.324 | 52.3
O=C(OP(=O)(O)OC(=O)c1ccc(F)cc1)c1ccc(F)cc1 | Stable | 0.45 | 84.3
Cc1ccc(C(=O)OP(=O)(O)OC(=O)c2ccc(C)cc2)cc1 | Stable | – | 41.2
O=C(OP(=O)(O)OC(=O)c1ccc(Cl)c(Cl)c1)c1ccc(Cl)c(Cl)c1 | Stable | – | 20.2
O=C(OP(=O)(O)OC(=O)c1ccc([N+](=O)[O-])cc1)c1ccc([N+](=O)[O-])cc1 | Unstable | – | –
O=C(OP(=O)(O)OC(=O)c1ccc(Cl)cc1)c1ccc(Cl)cc1 | Stable | – | 24.8
O=C(OP(=O)(O)OC(=O)c1ccc(C(F)(F)F)cc1)c1ccc(C(F)(F)F)cc1 | Stable | – | 42.5

From ChEMBL document CHEMBL4387777, “Bis(benzoyl) phosphate inactivators of beta-lactamase C from Mtb” (Bioorg Med Chem Lett, 2019)
